Measurements published in ChEMBL document CHEMBL5223067, “Functionalized resorcinarenes effectively disrupt the aggregation of αA66-80 crystallin peptide related to cataracts” (RSC Med Chem, 2021).
Several values for one entry are separate records, joined by “and”; a condition that tells them apart may be missing. Equal entries are not always repeated. Activity calls are given as the source filed them. The calls are words filed in the database; no cut-off is given here.

Columns and labels:
[1] = Binding affinity to histidine in aqueous solution assessed as change in entropy at 1 mM by isothermal titration calorimetry
Outline: (§1)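 ITC at 298 K. The sample cell holds one partner at 1 mM and the syringe holds titrant at 15 mM, added by automated injections. Titrations were run in water and in 10 mM Tris buffer pH 7.4. Blank titrations into plain solvent were subtracted to correct for heats of dilution. The data were fitted to a 1:1 (one-site) binding model to give K, ΔH and ΔS.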

[2] = Binding affinity to lysine in deuterium oxide solution assessed as change in complexation induced chemical shift at 2 mM by 1H NMR analysis
[3] = Binding affinity to arginine in deuterium oxide solution assessed as change in complexation induced chemical shift at 2 mM by 1H NMR analysis
[4] = target: T1, Alpha-crystallin A chain (Homo sapiens) (UniProt P02489); assay: Binding affinity to alphaA (66 to 80 residues) crystallin peptide in aqueous solution assessed as change in enthalpy at 1 mM by isothermal titration calorimetry
T1 sequence (whole entry): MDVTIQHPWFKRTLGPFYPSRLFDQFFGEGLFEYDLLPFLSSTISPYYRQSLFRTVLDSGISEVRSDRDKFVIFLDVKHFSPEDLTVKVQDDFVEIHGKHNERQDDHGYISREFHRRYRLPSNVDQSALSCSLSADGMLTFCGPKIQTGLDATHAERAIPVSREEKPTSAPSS
Outline: (§2)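 ITC at 298 K: sample cell filled with one partner at 1 mM, titrant at 15 mM in syringe, computer-automated injections. Blank titrations into plain solvent subtracted to remove heats of dilution. Data fitted to a 1:1 (one-site) binding model to give K, ΔH and ΔS.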

[5] = Binding affinity to aspartic acid in aqueous solution assessed as gibbs free energy change at 1 mM by isothermal titration calorimetry; outline: as §2
[6] = Binding affinity to aspartic acid in deuterium oxide solution assessed as change in complexation induced chemical shift at 2 mM by 1H NMR analysis
[7] = target: T1, Alpha-crystallin A chain (Homo sapiens); assay: Inhibition of alphaA (66 to 80 residues) crystallin peptide aggregation assessed as amorphous small protein aggregates at 1:1 peptide to ligand ratio incubated for 7 days by transmission electron microscopy; settings: time 7.0 day
Outline: (§3)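 Peptide incubated with receptor at 1:1 or 5:1 ratio for 7 days at 37 °C. A 10 μL aliquot taken on day 7 was loaded onto Formvar-carbon coated 200 mesh nickel grids and allowed to absorb for 2 h. Grids were washed three times with deionized water and blotted dry. Peptide-alone control; duplicate grids per sample; imaged by TEM.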

[8] = target: T1, Alpha-crystallin A chain (Homo sapiens); assay: Binding affinity to alphaA (66 to 80 residues) crystallin peptide in aqueous solution assessed as change in entropy at 1 mM by isothermal titration calorimetry; outline: as §2
[9] = target: T1, Alpha-crystallin A chain (Homo sapiens); assay: Inhibition of alphaA (66 to 80 residues) crystallin peptide aggregation assessed as decrease in average diameter size distribution at 1:1 peptide to ligand ratio incubated for 7 days by dynamic light scattering (Rvb=12000+/-1500 nm); settings: time 7.0 day
[10] = target: T1, Alpha-crystallin A chain (Homo sapiens); assay: Inhibition of alphaA (66 to 80 residues) crystallin peptide aggregation assessed as decrease in peptide-receptor complex and measured upto 2 hrs by ESI-MS analysis
Outline: (§4)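 Peptide and host (10 mM aqueous stocks) were mixed in equal parts to 5 mM each. Mixtures were diluted in ESI buffer (50% methanol, 49% water, 1% acetic acid) and analysed by positive-mode ESI-MS, either within 2 h of mixing or after incubation for 72+ h at 37 °C followed by 100-fold dilution.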

[11] = target: T1, Alpha-crystallin A chain (Homo sapiens); assay: Inhibition of alphaA (66 to 80 residues) crystallin peptide aggregation assessed as decrease in peptide-receptor complex and measured after 72 hrs by ESI-MS analysis; outline: as §4
[12] = Binding affinity to histidine in aqueous solution assessed as association constant at 1 mM by isothermal titration calorimetry; outline: as §2
[13] = target: T1, Alpha-crystallin A chain (Homo sapiens); assay: Binding affinity to alphaA (66 to 80 residues) crystallin peptide in aqueous solution assessed as gibbs free energy change at 1 mM by isothermal titration calorimetry; outline: as §2
[14] = Binding affinity to aspartic acid in aqueous solution assessed as association constant at 1 mM by isothermal titration calorimetry; outline: as §2
[15] = target: T1, Alpha-crystallin A chain (Homo sapiens); assay: Inhibition of alphaA (66 to 80 residues) crystallin peptide aggregation assessed decrease in large fibrillar aggregation at 1:1 peptide to ligand ratio incubated for 7 days by transmission electron microscopy; settings: time 7.0 day; outline: as §3
[16] = Binding affinity to histidine in deuterium oxide solution assessed as change in complexation induced chemical shift at 2 mM by 1H NMR analysis
[17] = target: T1, Alpha-crystallin A chain (Homo sapiens); assay: Binding affinity to alphaA (66 to 80 residues) crystallin peptide in aqueous solution assessed as association constant at 1 mM by isothermal titration calorimetry; outline: as §2
[18] = Binding affinity to histidine in aqueous solution assessed as change in enthalpy at 1 mM by isothermal titration calorimetry; outline: as §2
[19] = Binding affinity to aspartic acid in aqueous solution assessed as change in entropy at 1 mM by isothermal titration calorimetry; outline: as §1
[20] = Binding affinity to histidine in aqueous solution assessed as gibbs free energy change at 1 mM by isothermal titration calorimetry; outline: as §2
[21] = Binding affinity to aspartic acid in aqueous solution assessed as change in enthalpy at 1 mM by isothermal titration calorimetry; outline: as §2
[22] = target: T1, Alpha-crystallin A chain (Homo sapiens); assay: Inhibition of alphaA (66 to 80 residues) crystallin peptide aggregation at peptide to ligand ratio of 0.2 to 5:1 incubated for 7 days by fluorescence aggregation assay; settings: time 7.0 day
Outline: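 5360 μM peptide in 10 mM Tris was mixed with receptor at 0.2:1 to 10:1 receptor:peptide ratios and incubated 7 days at 37 °C. Proteostat dye was added (1 μL per 10 μL sample) with positive/negative dye controls. Fluorescence was read at 25 °C. Triplicates; percent inhibition plotted vs log[concentration] to derive IC50.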

[23] = Binding affinity to arginine in aqueous solution assessed as change in enthalpy at 1 mM by isothermal titration calorimetry; outline: as §2
[24] = Binding affinity to lysine in aqueous solution assessed as change in enthalpy at 1 mM by isothermal titration calorimetry; outline: as §2
[25] = Binding affinity to lysine in aqueous solution assessed as gibbs free energy change at 1 mM by isothermal titration calorimetry; outline: as §2
[26] = Binding affinity to arginine in aqueous solution assessed as gibbs free energy change at 1 mM by isothermal titration calorimetry; outline: as §2
[27] = Binding affinity to arginine in aqueous solution assessed as change in entropy at 1 mM by isothermal titration calorimetry; outline: as §1
[28] = Binding affinity to lysine in aqueous solution assessed as association constant at 1 mM by isothermal titration calorimetry; outline: as §2
[29] = Binding affinity to arginine in aqueous solution assessed as association constant at 1 mM by isothermal titration calorimetry; outline: as §2
[30] = Binding affinity to lysine in aqueous solution assessed as change in entropy at 1 mM by isothermal titration calorimetry; outline: as §1

Row | TdeltaS [1] [kcal/mol] | Activity [2] | Activity [3] | deltaH [4] [kcal/mol] | Activity [6] | inhibition [7] | TdeltaS [8] [kcal/mol] | Activity [9] [nm] | inhibition [10] | inhibition [11] | Ka [12] | deltaG [13] | inhibition [15] | Activity [16] | Ka [17] | deltaH [18] [kcal/mol] | deltaG [20] | inhibition [22] | deltaH [23] [kcal/mol] | deltaH [24] [kcal/mol] | Structure (SMILES) | further results
1 | -1.84 | Active | Active | 4.89 | Active | Active | 9.48 | 202 | Active | Active | 14.9 10^3/M | -4.59 kcal/mol | Active | Active | 2.4 10^3/M | -7.53 | -5.69 kcal/mol | Dose-Dependent Effect | – | – | OCCCCc1cc(C(CCCO)c2cc(C(CCCO)c3cc(C(CCCO)c4ccc(O)c(CNCc5ccccc5)c4O)c(O)c(CNCc4ccccc4)c3O)c(O)c(CNCc3ccccc3)c2O)c(O)c(CNCc2ccccc2)c1O (centres undefined) | deltaG [5]: -3.9 kcal/mol; Ka [14]: 7.3 10^3/M; TdeltaS [19]: 2.9 kcal/mol; deltaH [21]: -1 kcal/mol
2 | 3.75 | Active | Active | -3.23 | inactive | Active | 4.38 | 3740 | inactive | inactive | 3.44 10^3/M | -7.61 kcal/mol and -7.6 kcal/mol | Active | inactive | 380 10^3/M | -1.05 | -4.8 kcal/mol | Dose-Dependent Effect | -15.2 | -6.74 | O=S(=O)(O)CCCc1cc(C(CCS(=O)(=O)O)c2cc(C(CCS(=O)(=O)O)c3cc(C(CCS(=O)(=O)O)c4ccc(O)cc4O)c(O)cc3O)c(O)cc2O)c(O)cc1O (centres undefined) | deltaG [25]: -4.98 kcal/mol and -4.97 kcal/mol; deltaG [26]: -4.9 kcal/mol; TdeltaS [27]: -10.2 kcal/mol; Ka [28]: 4.45 10^3/M; Ka [29]: 3.64 10^3/M; TdeltaS [30]: -1.76 kcal/mol
3 | 6.91 | Active | Active | -8.28 | inactive | Active | 0.092 | 1920 | inactive | inactive | 2.94 10^3/M | -8.37 kcal/mol | Active | inactive | 1360 10^3/M | -2.59 | -9.5 kcal/mol and -9.51 kcal/mol | Dose-Dependent Effect | -15.7 | -12.1 | CCCc1cc(C(CC)c2cc(C(CC)c3cc(C(CC)c4ccc(O)c(CS(=O)(=O)O)c4O)c(O)c(CS(=O)(=O)O)c3O)c(O)c(CS(=O)(=O)O)c2O)c(O)c(CS(=O)(=O)O)c1O (centres undefined) | deltaG [25]: -5.62 kcal/mol; deltaG [26]: -5.27 kcal/mol and -5.28 kcal/mol; TdeltaS [27]: -10.4 kcal/mol; Ka [28]: 5.89 10^3/M; Ka [29]: 7.27 10^3/M; TdeltaS [30]: -6.45 kcal/mol
